The source made the active and inactive calls. The calls are words filed in the database; no cut-off is given here.

One test has as its system HepG2. Put plainly: Cytotoxicity against human HepG2 cells assessed as growth inhibition after 48 hrs by MTT assay. The format is functional, cell-based. Conditions: HepG2, 48 h. Put shortly:
(§1)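 K562 (RPMI-1640) or HepG-2 (DMEM) cells in 10% FBS with penicillin/streptomycin at 37 °C, 5% CO₂. Seeded at 1.5×10^5 cells/mL and treated 48 h at various concentrations. MTT (5 mg/mL) added for 4 h, formazan dissolved in DMSO, absorbance read at 490 nm. IC50 reported.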

For test [1], the system named is K562. Put plainly: Cytotoxicity against human K562 cells assessed as growth inhibition after 48 hrs by MTT assay. Conditions: K562, 48 h. In kind it is functional, cell-based. Put shortly:
as §1
Background: Tetrazolium assays rely on reduction of a dye to a coloured formazan, in cell work by metabolically active cells.

For test [2], the system named is DNA. Put plainly: Binding affinity to calf thymus DNA by fluorescence spectroscopic analysis. In kind it is nucleic-acid assay. Conditions: Bos taurus. The method in brief: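 Compound at 50 μM final in Tris–HCl buffer pH 7.0 (10 mM Tris, 10 mM NaCl), titrated with ct DNA at 0 to 6 μM final. Emission excited at 420 nm with a xenon arc lamp. Quenching constant Kq derived from a Stern–Volmer plot, F0/F = 1 + Kq[Q].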

In test [3] the target is T1, DNA topoisomerase 1 (Homo sapiens) (UniProt P11387).
T1 sequence (whole entry): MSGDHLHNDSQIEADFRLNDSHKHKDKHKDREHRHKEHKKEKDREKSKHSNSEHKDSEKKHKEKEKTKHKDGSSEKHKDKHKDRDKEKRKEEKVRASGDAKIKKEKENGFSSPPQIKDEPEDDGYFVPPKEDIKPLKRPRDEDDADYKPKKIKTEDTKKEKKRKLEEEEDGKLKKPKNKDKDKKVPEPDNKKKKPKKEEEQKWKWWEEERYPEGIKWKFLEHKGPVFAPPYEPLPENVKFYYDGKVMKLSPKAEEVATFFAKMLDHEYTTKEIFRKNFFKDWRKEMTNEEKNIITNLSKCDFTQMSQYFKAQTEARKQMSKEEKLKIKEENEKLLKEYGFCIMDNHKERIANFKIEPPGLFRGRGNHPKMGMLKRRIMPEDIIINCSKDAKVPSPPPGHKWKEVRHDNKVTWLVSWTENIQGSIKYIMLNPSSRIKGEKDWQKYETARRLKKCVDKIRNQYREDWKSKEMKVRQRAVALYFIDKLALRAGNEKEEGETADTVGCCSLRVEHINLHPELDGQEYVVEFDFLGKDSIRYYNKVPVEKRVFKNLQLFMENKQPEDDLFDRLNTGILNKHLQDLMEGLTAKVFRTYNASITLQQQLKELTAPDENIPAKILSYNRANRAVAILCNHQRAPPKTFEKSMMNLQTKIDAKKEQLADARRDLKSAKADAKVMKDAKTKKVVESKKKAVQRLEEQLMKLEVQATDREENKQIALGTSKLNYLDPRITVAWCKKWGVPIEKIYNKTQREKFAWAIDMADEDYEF
Put plainly: Inhibition of human recombinant DNA topoisomerase-1 assessed as relaxation of pBR322 DNA at 25 uM after 30 mins by agarose gel electrophoresis.

Test [4] deals with K562. Description: Induction of apoptosis in human K562 cells after 48 hrs by annexin V-FITC/propidium iodide staining-based flow cytometric analysis. The format is functional, cell-based. For orientation: A flow cytometer gives signals particle by particle.
The test system of test [5] is K562. Put plainly: Induction of apoptosis in human K562 cells assessed as increase in Bax level at 2.5 uM after 48 hrs by Western blot analysis. In kind it is functional, cell-based. Put shortly:
(§2)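 K562 cells in 6 cm dishes treated 48 h at several concentrations, then lysed on ice 0.5 h and spun at 20,000g. Protein measured by BCA, run on 15% SDS-PAGE and transferred to PVDF. Membrane blocked in 5% BSA/TBS with Na₃VO₄ and NaF, primary antibody 2 h at room temperature, chemiluminescent detection of cleaved caspase-3/7/9, BAX and BCL-XL.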

Test [6] has as its system K562. Put plainly: Induction of apoptosis in human K562 cells assessed as early apoptotic cells at 0.5 uM after 48 hrs by annexin V-FITC/propidium iodide staining-based flow cytometric analysis (reference value: 2.1%). In kind it is functional.
The test system of test [7] is K562. Put plainly: Induction of apoptosis in human K562 cells assessed as decrease in BCL-XL level at 2.5 uM after 48 hrs by Western blot analysis. In kind it is functional, cell-based. The method in brief:
as §2

Test [8] concerns K562. Put plainly: Induction of apoptosis in human K562 cells assessed as early apoptotic cells at 2.5 uM after 48 hrs by annexin V-FITC/propidium iodide staining-based flow cytometric analysis (reference value: 2.1%). The format is functional.
The test system of test [9] is K562. Put plainly: Induction of apoptosis in human K562 cells assessed as activation of caspase-9 after 48 hrs by Western blot analysis. The format is functional, cell-based. The method in brief: as §2
Background: Immunoblotting shows a protein as a band on a membrane.

Test [10] has as its system DNA. Description: Effect on calf thymus DNA conformation at 40 to 80 uM by CD spectra analysis. In kind it is nucleic-acid assay. Conditions: Bos taurus. Put shortly:
(§3)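 CD spectra of ct DNA (40 μM) with compound at 0, 40 or 80 μM, in 10 mM Tris/10 mM NaCl pH 7.0, at room temperature in a 0.1 cm quartz cell. Each spectrum is the average of three scans with the buffer scan subtracted.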

Test [11] has as its system K562. Description: Induction of apoptosis in human K562 cells assessed as late apoptotic cells at 1 uM after 48 hrs by annexin V-FITC/propidium iodide staining-based flow cytometric analysis (reference value: 1.22%). The format is functional.
In test [12] the test system is K562. Description: Induction of apoptosis in human K562 cells assessed as early apoptotic cells at 1 uM after 48 hrs by annexin V-FITC/propidium iodide staining-based flow cytometric analysis (reference value: 2.1%). The format is functional.
Test [13] deals with DNA. Put plainly: Binding affinity to calf thymus DNA at 40 to 80 uM by CD spectra analysis. In kind it is nucleic-acid assay. The note with it: Bos taurus. The method in brief:
as §3

In test [14] the test system is K562. Put plainly: Induction of apoptosis in human K562 cells assessed as caspase-3 cleavage at 2.5 uM after 48 hrs by Western blot analysis. The format is functional, cell-based. The method in brief: as §2
Test [15] has as its system DNA. Put plainly: Binding affinity to calf thymus DNA after 5 mins by UV-vis absorption spectroscopic analysis. Conditions: Bos taurus. The format is nucleic-acid assay. Put shortly:
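ct DNA (purity A260:A280 1.86; concentration per mole phosphate from ε260 6600 M⁻¹ cm⁻¹) titrated into 50 μM compound in 10 mM Tris, 10 mM NaCl, pH 7.0. DNA 0–10 μM. Incubated 5 min, UV-vis absorption recorded in a 1.0 cm quartz cell. Kb taken as the slope-to-intercept ratio of [DNA]/(εa−εf) plotted against [DNA].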

For test [16], the system named is K562. Put plainly: Induction of apoptosis in human K562 cells assessed as late apoptotic cells at 0.5 uM after 48 hrs by annexin V-FITC/propidium iodide staining-based flow cytometric analysis (reference value: 1.22%). The format is functional.
The subject of test [17] is K562. Put plainly: Induction of apoptosis in human K562 cells assessed as caspase-7 cleavage at 2.5 uM after 48 hrs by Western blot analysis. In kind it is functional, cell-based. The method in brief: as §2
Test [18] deals with K562. Description: Induction of apoptosis in human K562 cells assessed as late apoptotic cells at 2.5 uM after 48 hrs by annexin V-FITC/propidium iodide staining-based flow cytometric analysis (reference value: 1.22%). The format is functional.

For orientation: IC50 means the midpoint of a concentration-inhibition curve. Regarding `COc1ccc2nc3cc(Cl)ccc3c(NCCCc3ccccc3)c2c1`, the IC50 was 3.26 µM with HepG2 and 2.2 µM with K562 [1]. Further, in the test on DNA [2], the Kq turned out to be 1.05 ×10⁵ /M.
Regarding `O=C(Nc1c2ccccc2nc2ccccc12)c1ccccc1`, the IC50 with HepG2 and with K562 [1] was more than 50 µM in each case. In the test on DNA [2], this molecule had a Kq of less than 1 ×10⁴ /M.
With `Cc1ccc(NC(=O)c2ccc(CN3CCN(C)CC3)cc2)cc1Nc1nccc(-c2cccnc2)n1` [IMATINIB], the IC50 in the test with K562 [1] is 0.47 µM.
On to `COc1ccc2nc3cc(Cl)ccc3c(NCCc3ccccc3)c2c1`, for which the half-inhibitory concentration (IC50) in the test on HepG2 stood at 2.19 µM; in the test with K562 [1], 0.65 µM. Besides, in the test with DNA [2], the Kq is 1.19 ×10⁵ /M.
Regarding `COc1cc(C)c2nc3cc(Cl)ccc3c(NCc3ccccc3)c2c1`, the figures for the IC50 in the test on HepG2 and with K562 [1] were 6.05 µM and 3.09 µM, respectively. The molecule further had a Kq with DNA [2] of 1.11 ×10⁵ /M.
For `Clc1ccc2c(NCc3ccccc3)c3ccccc3nc2c1`, the results for the 50% inhibitory concentration (IC50) with HepG2 and with K562 [1] were 11.6 µM and 9.24 µM, respectively. The molecule also gave a Kq in the test on DNA [2] of 1.33 ×10⁴ /M.
`c1ccc(CNc2c3ccccc3nc3ccccc23)cc1`: the results for the IC50 with HepG2 and in the test on K562 [1] were 6.07 µM and 5.24 µM, respectively. The inhibition result in test [3] was “Active”. Moreover, in the test with DNA [2], the Kq is 3.71 ×10⁴ /M.
Take `COc1ccc2nc3ccccc3c(NCc3ccccc3)c2c1`: the Activity entry in the test on K562 [4] is “Dose-dependent effect”; with K562 [6], 7.23%; with K562 [8], 40.44%; in the test with K562 [9], “Dose-dependent effect”; with K562 [11] it was 18.42%; in the test on K562 [12], 37.09%. Moreover, the Activity came out at 2% in the test on K562 [16] and 32.71% in the test with K562 [18]. Further, the result with K562 [5], in the test on K562 [7], in the test on DNA [13], in the test on K562 [14] and in the test with K562 [17] was Active. Also, the figures for the IC50 in the test on HepG2 and in the test with K562 [1] were 0.89 µM and 0.54 µM, respectively. Besides, the inhibition result in [3] is “Active”. Besides, the result in the test on DNA [10] was inactive. The molecule further gave a Kq in the test on DNA [2] of 3.5 ×10⁵ /M. The molecule further came in with a Kb with DNA [15] of 1.42 ×10⁵ /M.
Turning to `COc1cc2c(c(OC)c1OC)-c1ccc(OC)c(=O)cc1[C@@H](NC(C)=O)CC2` [COLCHICINE], in the test with HepG2, the IC50 amounted to 1.8 µM.
Turning to `Cc1cccc2c(NCc3ccccc3)c3ccccc3nc12`, the results for the concentration for half-maximal inhibition (IC50) with HepG2 and with K562 [1] were 3.64 µM and 4.86 µM, respectively. Moreover, the inhibition result in [3] was “Active”. In addition, in the test on DNA [2], the Kq worked out at 6.22 ×10⁴ /M.
`c1ccc(COc2c3ccccc3nc3ccccc23)cc1`: the IC50 with HepG2 and with K562 [1] was more than 50 µM each time. In the test on DNA [2], the Kq is less than 1 ×10⁴ /M.
For the molecule `COc1ccc2nc3cc(Cl)ccc3c(NCc3ccccc3)c2c1`, the IC50 was found to be 1.4 µM in the test with HepG2 and 0.65 µM with K562 [1]. Further, in the test with DNA [2], the Kq is 1.97 ×10⁵ /M.

The record behind these values is ChEMBL document CHEMBL2407048, “Novel synthetic acridine derivatives as potent DNA-binding and apoptosis-inducing antitumor agents” (Bioorg Med Chem, 2013).
